# Data reported in ChEMBL document CHEMBL1148341, “Selective inhibition of Trypanosoma brucei 6-phosphogluconate dehydrogenase by high-energy intermediate and transition-state analogues” (J Med Chem, 2004).
# Legend:
# Trypanosoma brucei = experiment: In vitro antiparasitic activity was determined against Trypanosoma brucei; assay type: functional, organism-based
# Leishmania donovani = experiment: In vitro antiparasitic activity was determined against Leishmania donovani; assay type: functional, organism-based
# How it was run: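 Mouse peritoneal macrophages in RPMI 1640 with 10% heat-inactivated FBS, infected after 24 h with L. donovani amastigotes (3:1 amastigotes to macrophages); free amastigotes removed at 4 h. Next day, drug dilutions added; 96 h at 37 °C, 5% CO2. Slides methanol-fixed and Giemsa-stained; infected vs noninfected macrophages counted microscopically as % of control; IC50 by linear regression.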
# Trypanosoma cruzi = experiment: In vitro antiparasitic activity was determined against Trypanosoma cruzi; assay type: functional, organism-based
# How it was run: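 L-6 rat myoblasts (2000 cells/well, RPMI 1640, 10% FBS, 2 mM L-glutamine) infected after 24 h with 5000 T. cruzi Tulahuen C2C4 LacZ trypomastigotes plus serial drug dilutions; 4 days at 37 °C, 5% CO2. MIC read microscopically; for IC50, CPRG/Nonidet added, colour read at 540 nm after 2–4 h, IC50 from sigmoidal curve.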
# Plasmodium falciparum = experiment: In vitro antiparasitic activity against Plasmodium falciparum; assay type: functional, organism-based
# L6 [1] = experiment: In vitro cytotoxic activity was determined against L6 cells; assay type: functional, cell-based, Rattus norvegicus
# L6 [2] = experiment: In vitro cytotoxic activity against L6 cells; assay type: functional, cell-based; conditions: Rattus norvegicus
# [3] = target: 6-phosphogluconate dehydrogenase (Ovis aries) (UniProt P00349); experiment: Inhibition constant against 6-phosphogluconate dehydrogenase of sheep liver; NI denotes no inhibition
# Chain of 6-phosphogluconate dehydrogenase (Ovis aries) (P00349 whole entry, looked up): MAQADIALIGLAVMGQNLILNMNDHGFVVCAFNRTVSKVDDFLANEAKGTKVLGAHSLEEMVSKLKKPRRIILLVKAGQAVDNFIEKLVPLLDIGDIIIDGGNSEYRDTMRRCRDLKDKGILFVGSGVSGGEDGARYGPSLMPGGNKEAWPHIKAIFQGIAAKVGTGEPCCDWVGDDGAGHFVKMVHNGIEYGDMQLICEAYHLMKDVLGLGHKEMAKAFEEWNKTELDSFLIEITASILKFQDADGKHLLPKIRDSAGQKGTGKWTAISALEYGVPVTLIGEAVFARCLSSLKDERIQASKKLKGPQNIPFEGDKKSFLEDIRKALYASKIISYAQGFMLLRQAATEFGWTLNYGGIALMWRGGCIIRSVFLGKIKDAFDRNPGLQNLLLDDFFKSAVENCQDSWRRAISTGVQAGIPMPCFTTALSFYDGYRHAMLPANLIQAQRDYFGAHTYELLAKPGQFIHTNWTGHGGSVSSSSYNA
# [4] = target: 6-phosphogluconate dehydrogenase (Trypanosoma brucei) (UniProt P31072); experiment: Inhibition constant against 6-phosphogluconate dehydrogenase of Trypanosoma brucei expressed in Escherichia coli; NI denotes no inhibition
# Chain of 6-phosphogluconate dehydrogenase (Trypanosoma brucei) (P31072 whole entry, looked up): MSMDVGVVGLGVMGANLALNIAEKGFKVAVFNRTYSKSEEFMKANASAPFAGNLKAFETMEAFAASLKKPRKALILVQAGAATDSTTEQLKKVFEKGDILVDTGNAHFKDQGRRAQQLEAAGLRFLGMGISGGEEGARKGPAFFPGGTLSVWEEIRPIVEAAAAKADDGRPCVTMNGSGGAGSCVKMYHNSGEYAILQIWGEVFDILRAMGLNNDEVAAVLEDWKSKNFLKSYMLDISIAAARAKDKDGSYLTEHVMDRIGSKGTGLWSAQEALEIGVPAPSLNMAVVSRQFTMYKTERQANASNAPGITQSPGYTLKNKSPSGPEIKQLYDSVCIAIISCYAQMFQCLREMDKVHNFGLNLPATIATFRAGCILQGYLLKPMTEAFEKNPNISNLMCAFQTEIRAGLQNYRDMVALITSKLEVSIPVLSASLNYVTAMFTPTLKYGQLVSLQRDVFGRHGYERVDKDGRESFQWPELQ
IC50 (Trypanosoma brucei) [µM],IC50 (Leishmania donovani) [µM],IC50 (Trypanosoma cruzi) [µM],IC50 (Plasmodium falciparum) [µM],Ki [3],Ki [4],Structure (SMILES),IC50 (L6 [1]),IC50 (L6 [2]) [µM]
113,> 105,> 315,78,–,–,O=C1OC[C@@H](OC2CCCO2)[C@H]1OC1CCCO1 (stereo partly drawn),–,–
229,–,> 285,> 159,–,–,CC(=O)O[C@H](COP(=O)(O)O)[C@@H](OC(C)=O)C(=O)NO,–,> 285
60,> 17,> 154,> 85,Not Active,Not Active,CC(=O)O[C@H](COP(=O)(OCc1ccccc1)OCc1ccccc1)[C@@H](OC(C)=O)C(=O)NOCc1ccccc1,–,–
113,> 99,> 296,> 164,–,–,CC(=O)O[C@H](COP(=O)(O)O)C[S+]([O-])CC(=O)O (stereo partly drawn),Not Active,–
126,> 55,> 166,> 92,–,–,CC1(C)O[C@H](COP(=O)(OCc2ccccc2)OCc2ccccc2)[C@H](C(=O)NOCc2ccccc2)O1,–,–
277,> 139,> 418,> 232,–,–,NC(=O)[C@H](O)[C@H](O)COP(=O)(O)O,–,> 418
> 332,> 111,> 332,> 184,–,–,CC1(C)O[C@H](COP(=O)(O)O)[C@H](C(=O)NO)O1,–,> 332
75,> 117,212,> 195,–,–,O=C(CSC[C@H](O)CO)OCc1ccccc1,–,–

# Further lines, the compound ahead of its results:
Structure (SMILES),IC50 (Trypanosoma brucei) [µM],IC50 (Leishmania donovani) [µM],IC50 (Trypanosoma cruzi) [µM],IC50 (Plasmodium falciparum) [µM],Ki [3],Ki [4],IC50 (L6 [1]),IC50 (L6 [2]) [µM]
CC(=O)O[C@H](COP(=O)(OCc1ccccc1)OCc1ccccc1)[C@@H](OC(C)=O)C(=O)N(OCc1ccccc1)C(C)=O,49,> 48,> 143,> 80,–,–,–,–
O=C1OC[C@@H](O)[C@H]1O,–,–,–,–,–,–,Not Active,–
CC1(C)OC[C@H](CSCC(=O)OCc2ccccc2)O1,> 304,> 101,215,> 169,–,–,–,–
O=C(NO)[C@H](OC1CCCO1)[C@@H](CCO)OC1CCCO1 (stereo partly drawn),61,> 94,> 282,~157,–,–,–,–
O=C(NOCc1ccccc1)[C@H](O)[C@H](O)COP(=O)(OCc1ccccc1)OCc1ccccc1,130,33,> 179,> 100,–,–,–,–
O=C(C[S+]([O-])C[C@H](O)COP(=O)(OCc1ccccc1)OCc1ccccc1)OCc1ccccc1 (stereo partly drawn),82,> 56,> 169,> 94,Not Active,Not Active,–,–
CC1(C)O[C@H](COP(=O)(O)O)[C@H](C(N)=O)O1,212,–,131,> 196,–,–,–,> 220
O=C(NO)[C@H](O)[C@H](O)COP(=O)(O)O,> 389,> 130,> 389,> 216,–,–,–,269
O=C(C[S+]([O-])C[C@@H](COP(=O)(OCc1ccccc1)OCc1ccccc1)OC1CCCO1)OCc1ccccc1 (stereo partly drawn),73,–,82,7,Not Active,Not Active,–,91
O=C(O)C[S+]([O-])C[C@H](O)COP(=O)(O)O (stereo partly drawn),244,–,> 343,> 191,–,–,–,343
O=C(NO)[C@H](O)[C@H](O)CO,116,> 199,290,18,–,–,–,–
CC1(C)O[C@H](CO)[C@H](C(=O)NOCc2ccccc2)O1,3.5,30,> 32,53,–,–,–,37
CC(=O)O[C@H](COP(=O)(OCc1ccccc1)OCc1ccccc1)CSCC(=O)OCc1ccccc1,137,28,> 161,62,–,–,–,–
CC(=O)O[C@H](COP(=O)(OCc1ccccc1)OCc1ccccc1)C[S+]([O-])CC(=O)OCc1ccccc1 (stereo partly drawn),36,27,> 157,18,Not Active,Not Active,–,60
CC1(C)O[C@@H]2COC(=O)[C@@H]2O1,262,> 190,> 569,> 316,–,–,Not Active,–
O=C(CSC[C@H](O)COP(=O)(OCc1ccccc1)OCc1ccccc1)OCc1ccccc1,47,23,124,65,–,–,–,–
